# Screening results deposited in PubChem BioAssay by Sanford-Burnham Center for Chemical Genomics.
# Compounds with a hit are over-represented: about 2.3% of the library has one in this group of screens.
# NadD inh: inhibitors of S. aureus NadD, primary screen, biochemical, colorimetric, uHTS; actives 0.78% (n = 360,000); purified NadD enzyme, colorimetric absorbance read-out; Nicotinate-nucleotide adenylyltransferase NadD (Staphylococcus aureus N315); AID 602399, 2012; inhibition, % at 20 µM; in the data active = inhibition above about 26%
# Scp-1 inhibitor: Scp-1 phosphatase inhibitors, primary screen, biochemical, colorimetric, uHTS; Carboxy-terminal domain RNA polymerase II polypeptide A small phosphatase 1 (Homo …; Recombinant Scp1, phosphopeptide, malachite green phosphate absorbance; inhibition, % at 20 µM; actives 0.88% (n = 340,000); AID 493091, 2011;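 active = inhibition above about 50% at 20 µM, limit read from the data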;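 also: plate controls were DMSO wells with enzyme for no effect and wells lacking enzyme for full effect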
#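 Material: truncated SCP-1 phosphatase (76-261aa) / Buffer or medium: 50 mM Tris acetate pH 5.5, 0.005% Tween-20, 10 mM MgCl2 / Compound dosing: one concentration, 20 µM, with 1.0% DMSO / Incubation: 45 min room-temperature reaction, 5 min colour, 30 min stabiliser / Detection: colorimetric free-phosphate detection, absorbance 630 nm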
# LMPTP inh: LMPTP phosphatase inhibitors, primary screen, biochemical, fluorescence intensity, uHTS; Low molecular weight phosphotyrosine protein phosphatase (Homo sapiens), P24666; recombinant LMPTP-A, OMFP fluorogenic substrate; inhibition, % at 20 µM; actives 0.22% (n = 360,000);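 active = compounds that cut the enzyme signal by at least half of the control window in the single-dose screen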;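 also: plate controls were DMSO wells with enzyme plus substrate for no effect and substrate without enzyme for full effect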
# Target sequence (P24666 whole entry, looked up): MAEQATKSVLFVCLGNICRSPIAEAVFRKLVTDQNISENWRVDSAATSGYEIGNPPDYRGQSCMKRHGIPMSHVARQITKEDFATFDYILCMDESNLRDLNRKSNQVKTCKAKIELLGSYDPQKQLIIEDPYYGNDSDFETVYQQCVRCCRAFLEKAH
#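 Test system: LMPTP-A phosphatase enzyme. Amount: LMPTP-A at 0.625 nM final in the reaction. Reagent: OMFP substrate, 400 µM final. Times: 50 min at room temperature. Signal: endpoint fluorescence intensity from OMFP dephosphorylation. Read-out basis: % inhibition. Benchmarks: no-enzyme and uninhibited controls.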
# STEP block: STEP phosphatase inhibitors, primary screen, biochemical, fluorescence intensity, uHTS. actives 0.25% (n = 360,000). inhibition, % at 20 µM. AID 588621, 2011. recombinant STEP, OMFP fluorogenic substrate;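 active = inhibition at 20 µM, scaled per plate between control wells, above about 37%, limit read from the data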;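 also: 0% = DMSO with enzyme and substrate and 100% = substrate only without enzyme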
# Target sequence (P54829 whole entry, looked up): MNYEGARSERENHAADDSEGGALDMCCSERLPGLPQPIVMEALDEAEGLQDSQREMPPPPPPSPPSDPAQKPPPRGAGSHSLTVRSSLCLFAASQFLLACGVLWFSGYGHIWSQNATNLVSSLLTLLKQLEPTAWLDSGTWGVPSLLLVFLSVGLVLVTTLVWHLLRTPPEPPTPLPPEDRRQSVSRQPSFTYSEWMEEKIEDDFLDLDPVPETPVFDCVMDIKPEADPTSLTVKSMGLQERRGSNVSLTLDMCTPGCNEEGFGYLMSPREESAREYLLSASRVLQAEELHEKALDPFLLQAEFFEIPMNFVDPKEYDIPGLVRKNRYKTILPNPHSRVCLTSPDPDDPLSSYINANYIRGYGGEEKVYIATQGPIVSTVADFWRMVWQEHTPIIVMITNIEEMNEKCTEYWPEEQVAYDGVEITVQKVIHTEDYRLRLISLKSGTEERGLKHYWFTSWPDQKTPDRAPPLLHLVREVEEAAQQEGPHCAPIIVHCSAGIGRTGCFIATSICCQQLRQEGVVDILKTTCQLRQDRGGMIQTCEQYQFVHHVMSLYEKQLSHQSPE
#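 medium = Bis-Tris buffer pH 6.0, 2.5 mM DTT, 0.005% Tween 20 | test system = STEP (striatal-enriched tyrosine phosphatase) enzyme, cell-free | measure = normalized % inhibition | compound dosing = 20 µM, 1% DMSO | also added = 25 µM OMFP | schedule = reaction 20 min, ambient temperature | measured by = fluorescence read at 480 nm ex / 540 nm em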
# DNMT1 block: human DNMT1 methyltransferase inhibitors, primary screen, biochemical, molecular beacon, fluorescence, HinP1I cleavage, uHTS; DNA (cytosine-5)-methyltransferase 1 (Homo sapiens), P26358; inhibition (reported as % activation of signal), % at 10 µM; AID 588458, 2011; actives 0.83% (n = 360,000); in the data active = inhibition above about 50%
# SUMO1-SIM PPI: modulators of SUMO1 protein-protein interactions, primary screen, biochemical, uHTS; SUMO1 binding to a labelled peptide, TR-FRET, 1 h; AID 602429, 2012; Small ubiquitin-related modifier 1 (Homo sapiens), P63165; inhibition, % at 20 µM; actives 0.33% (n = 360,000); in the data active = inhibition above about 37%
# Beacon interf DR: spectral interference with molecular beacon fluorescence, dose response, artefact control for DNMT1 inhibitor project, biochemical, fluorescent molecular beacon. shares compounds with DNMT1 block. spectral interference counter-screen. IC50, µM. 200 tested, under 10 active; call rule not given here
# DNMT1 confirm: DNMT1 methyltransferase inhibitor retest, confirmation, biochemical, molecular beacon, fluorescence, single concentration. shares compounds with DNMT1 block. actives 8% (n = 2,300). DNMT1 molecular beacon HinP1I cleavage. inhibition, % at 10 µM. AID 602385, 2012;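 active = average inhibition of at least 30% in the single-concentration confirmation test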
# Beacon interf: shows spectral interference in the DNMT1 beacon assay; AID 602387; DNMT1 molecular beacon spectral interference counterscreen, fluorescence 485/520; actives 1% (n = 2,300); shares compounds with DNMT1 block; activation (fluorescence interference), % at 10 µM;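 active = activation of at least 30% at 10 µM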;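 also: DNMT1 catalytic domain with a HinP1I cleavage step and a FAM/dabcyl DNA beacon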
# * = called active by the depositor; x = not tested or not shown; ! = not active in a repeat.
SMILES,NadD inh,Scp-1 inhibitor,LMPTP inh,STEP block,DNMT1 block,SUMO1-SIM PPI,DNMT1 confirm,Beacon interf,others
CC1(C)CC(NC(=O)c2ccccc2)CC(C)(C)N1,5.5,0.4,-0.3,0.2,100.8*,2.8,-0.9,1.2,
Cc1ccc(NC(=O)COC(=O)C2=NN(c3ccccc3)C(=O)CC2)c(Br)c1,-3.5,-6.1,-1.4,-0.3,2.7,5.0,x,x,
CCNC(=O)N(C)c1c(CC)nc2ccc(C(=O)N3CCN(S(=O)(=O)CC)CC3)cn12,1.9,x,-2.5,-1.6,52.8*,-5.1,6.6,4.1,
COc1ccc2cc(-c3ccon3)ccc2c1,-8.2,-7.5,1.4,2.4,-4.2,-14.1,x,x,
O=C(NC1CCCC1)c1cccc2c1C(=O)c1ccc(/C=C/c3ccccc3)cc1S2(=O)=O,25.2,-2.7,-0.2,-1.8,5.8,-16.1,x,x,
CCOc1cccc(=O)c2c(C)n(Cc3ccco3)c(C)c12,29.3,6.9,11.0,6.5,80.7*,4.0,4.4,3.6,
CC(C)Cn1cnc2c1c(=O)n(CC(=O)NC(=O)NC(C)(C)C)c(=O)n2Cc1ccccc1,-1.1,-2.3,0.4,1.3,-0.7,1.4,x,x,
O=C(COc1cc(O)c2c(=O)cc(-c3ccccc3)oc2c1)c1ccc(F)cc1,11.2,8.9,1.4,4.8,54.3*,-6.3,2.0,-6.5,
CCSc1ccc(C(=O)NCC(=O)O)cc1,-3.9,-2.6,0.3,-2.8,1.0,-2.6,x,x,
O=C(NCC1CCCO1)c1cc(-c2ccco2)nc2ccccc12 (configuration not stated),-0.6,44.3,4.1,4.5,83.8*,-0.5,18.9,1.7,
Nc1c(Cl)cc(-c2csc(N3CCCC3c3nc4cc(Cl)c(Cl)cc4n3CCCO)n2)cc1Cl (configuration not stated),14.0,-0.2,5.2,-2.0,-20.7,5.1,x,x,
CC1(Cc2ccc(Cl)s2)C(=O)Nc2c(Cl)ccc(Cl)c21 (configuration not stated),-5.8,x,0.8,-0.8,8.1,-3.5,x,x,
CNC(=O)c1ccc(NC(=O)/C=C/c2cccc(F)c2)cc1,1.1,2.0,0.0,-1.0,1.5,-5.4,x,x,
CCCC(=O)Nc1ccc(Cl)c(NC(=S)NC(=O)c2cc3ccccc3o2)c1,-3.2,-0.9,-3.0,1.3,55.7*,0.0,3.2,4.8,
Cc1cc(=O)[nH]c(N/N=C/CCc2ccccc2)n1,-3.3,-0.8,-0.3,0.4,56.3*,-1.2,4.1,28.3,
N#Cc1c(-c2cccc(Br)c2)cc(-c2ccco2)[nH]c1=O,13.5,-6.0,25.4,2.2,87.2*,28.6,9.6,13.9,
COc1cccc(C(=O)Nc2ccc3c(c2)OC[C@H](C)N(C(=O)C2CCCC2)C[C@@H](C)[C@@H](OC)CN(C)C3=O)c1,x,x,-0.5,x,x,4.9,x,x,
COc1cc(OC)cc(-c2c(-c3cccs3)c3cc(-c4ccc(C(N)=O)cc4)ccc3n2C)c1,6.2,0.6,-0.5,-1.2,54.5*,-17.1,0.5,2.0,
Nc1ccc2c3c(cccc13)C(=O)N(c1ccccc1)C2=O,2.1,-10.7,-7.3,-154.0,59.7*,-50.3,145.6*,115.1*,
CC1(C(=O)NCc2ccco2)CCN1C(=O)C1(c2ccccc2)CC1 (configuration not stated),1.5,x,-0.2,0.0,4.9,0.7,x,x,
CCN(CC)CCC(=O)Nc1cccc2c1C(=O)c1ccccc1C2=O,-7.4,-4.2,1.2,3.3,73.1*,-36.1,52.8*,0.8,Beacon interf DR=>99
CCN1/C(=c2/s/c(=C3/C(=O)N(c4ccccc4)N=C3C)n(CC)c2=O)C=Cc2ccccc21,-5.5,-2.0,0.3,4.7,-3.2,-47.1,x,x,
CCOc1ccc(NC(=S)Nc2ccc3nsnc3c2)cc1,-3.4,-5.2,7.9,8.2,85.1*,50.0*,-0.6,-1.5,
O=C(CN1C(=O)/C(=C/c2ccco2)SC1=S)Nc1ccc(O)c(C(=O)O)c1,6.2,63.4*,34.4,59.5*,86.7*,83.8*,10.8,-2.3,
COc1ccc(OC)c(NC(=O)CNC(=O)Cn2cnc3sc(C)cc3c2=O)c1,0.9,1.1,-0.2,-2.6,4.9,-3.5,x,x,
SMILES,NadD inh,Scp-1 inhibitor,LMPTP inh,STEP block,DNMT1 block,SUMO1-SIM PPI,DNMT1 confirm,Beacon interf,others
C=C1CN(CC(=O)OC)S(=O)(=O)c2ccccc21,-1.3,-1.0,-0.4,-4.9,4.1,-6.3,x,x,
O=C(Nc1ccc(Br)cn1)c1cccc(-c2cc3ccccc3oc2=O)c1,8.5,25.4,12.0,5.1,64.2*,-3.0,1.4,-3.5,
Cc1cc2ccccn2c1C(=O)c1ccncc1,6.4,-5.2,-1.2,0.2,2.5,-29.0,x,x,
CN(CC(=O)Nc1cccc(F)c1)C(=O)c1cc(-c2ccco2)nc2ccccc12,15.4,82.6*,33.8,16.2,86.6*,10.6,9.2,-0.2,
Cc1ccccc1NC(=O)c1cc(-c2ccco2)nc2ccccc12,11.7,84.1*,11.6,14.2,46.1,1.0,1.2,3.0,
Cc1ccsc1C(=O)C1CCCN(Cc2cccn2-c2ccc(Cl)cn2)C1 (configuration not stated),1.9,26.3,1.0,3.2,112.7*,-1.3,0.5,-2.0,
Cc1ccc(C2=NN(C(=O)CCCC(=O)O)C(c3ccc4c(c3)OCO4)C2)cc1 (configuration not stated),-6.2,-8.7,0.0,-2.4,4.1,0.8,x,x,
CC(=O)CSc1ncnc2sc3c(c12)CCC3,-0.9,-2.6,-0.1,1.7,0.9,4.5,x,x,
CSc1nc(SCC(=O)NC(c2ccccc2)c2ccccc2)c2c3c(sc2n1)CN(C)CC3,15.5,-0.1,4.2,9.7,62.8*,-12.4,2.1,-4.0,
O=C(Nc1ccccc1)OC[C@@H]1C=CS(=O)(=O)N1Cc1ccc(Br)cc1,-9.2,x,0.1,-1.7,-6.0,6.3,x,x,
Cc1ccc(OCc2n[nH]c(=S)n2C2CCCCC2)cc1,4.4,-5.2,1.9,0.8,10.5,-5.1,x,x,
CC(C)(C)c1ccc(C(O)c2ncc(-c3ccccc3F)[nH]2)cc1 (configuration not stated),-6.9,x,-0.7,-2.3,14.6,0.5,x,x,
COc1ccccc1NC(=O)N(C)C[C@@H]1OCc2cn(nn2)CCCC(=O)N([C@H](C)CO)C[C@H]1C,-4.1,x,-1.5,-1.9,10.2,6.2,x,x,
